Experimental data gathered from unrelated publications.
Protocols differ between the studies behind these lines.
CDK5: Cyclin-dependent kinase 5 (CDK5, Homo sapiens, UniProt Q00535)
CDK5 with p25: Cyclin-dependent kinase 5, with p25 (CDK5, Homo sapiens, UniProt Q00535)

| Compound | target | effect on | action | technique | concentration | measurement | result |
| --- | --- | --- | --- | --- | --- | --- | --- |
| C1=C/COCc2cc(ccc2OCCN2CCCC2)Nc2nccc(n2)-c2cccc(c2)COC/1 | CDK5 | binding | – | – | 0.1 µM | remaining binding | 100% |
| CC#CC(=O)N1CCC[C@H]1c1nc(-c2ccc(C(=O)Nc3ccccn3)cc2)c2c(N)nccn12 | CDK5 | enzyme activity | inhibitor | – | 1 µM | inhibition | 0% |
| Cc1ccc(NC(=O)c2ccnc(C(F)(F)F)c2)cc1-c1cc(OCCO)nc(N2CCOCC2)c1 | CDK5 | binding | – | competition with immobilised ligand | 1 µM | remaining binding | 95% |
| CCCCC(=O)Nc1ccc(-c2ccc3ncn(CCC)c(=O)c3c2)cn1 | CDK5 | binding | – | competition with immobilised ligand | 0.5 µM | remaining binding | 78% |
| COc1ccc2oc(-c3ccc4nc(N)oc4c3)c/c(=N\c3ccccc3NC(=O)CCN)c2c1 | CDK5 with p25 | binding | – | – | 1 µM | remaining binding | 102% |
| C[C@]1(O)CCCN(c2nc(Nc3ccc(S(=O)(=O)N[C@H]4CC[C@H](CN5CCN(c6ccc(C7CCC(=O)NC7=O)cc6F)CC5)CC4)cc3Cl)ncc2C(F)(F)F)C1 (stereo partly shown) | CDK5 | binding | – | competition with immobilised ligand | 1 µM | remaining binding | 72% |
| CO[C@@H]1[C@H](N(C)C(=O)c2ccccc2)C[C@H]2O[C@]1(C)n1c3ccccc3c3c4c(c5c6ccccc6n2c5c31)C(=O)NC4 | CDK5 | enzyme activity | inhibitor | – | 1 µM | inhibition | 0% |
| C[C@]1(O)CCCN(c2nc(Nc3ccc(S(=O)(=O)N[C@H]4CC[C@H](CN5CCN(c6ccc(C7CCC(=O)NC7=O)cc6F)CC5)CC4)cc3F)ncc2C(F)(F)F)C1 (stereo partly shown) | CDK5 | binding | – | competition with immobilised ligand | 1 µM | remaining binding | 59% |
| CC(C)S(=O)(=O)c1ccc2nccc(Nc3ccc4sc(C5CCCC5)nc4c3)c2c1 | CDK5 with p25 | enzyme activity | inhibitor | – | 1 µM | activity vs control | 97.5% |
| COc1ccc2[nH]c3c4[nH]c5ccc(OC)cc5c4c4c(c3c2c1)C(=O)NC4=O | CDK5 | binding | – | competition with immobilised ligand | 1 µM | remaining binding | 75% |
